Measured values of several laboratories.

Compound	test system	conditions	Papp [×10⁻⁶ cm/s]
N=c1c2c(-c3ccccc3)cn(Cc3ccccc3)c2ncn1CCO	PAMPA	50 µM, 30 min	1270
O=c1[nH]c2sc(-c3ccc(F)cc3)cc2c(=O)n1O	PAMPA	10 µM, 5 h	0.6
N=c1c2c(-c3ccccc3)c(-c3ccccc3)n(Cc3ccc(S(N)(=O)=O)cc3)c2ncn1C1CCOCC1	PAMPA	50 µM, 30 min	1
c1ccc(-c2nc(Nc3ccn4nccc4c3)c3ccccc3n2)nc1	PAMPA	10 µM, 3 h, pH 7.4	29.1
Cc1cccc(/C=C/[C@@H]2[C@H](N3C(=O)OC[C@@H]3c3ccccc3)C(=O)N2[C@H](CC(=O)N2CCC(N3CCCCC3)CC2)C(=O)N[C@H](C)c2ccccc2)c1	PAMPA-BBB	25 µg/mL, 18 h, pH 7.4	> 4
CCn1ccc2nc(-c3ccccn3)nc(N3CCC(c4ccccn4)C3)c21 (stereo not drawn)	PAMPA	10 µM, 3 h, pH 7.4	21
CC(C)NCC(O)COc1cccc2ccccc12 (stereo not drawn)	PAMPA-BBB	0.5 µM, 4 h, pH 7.4	4.82
CCCCNc1ccnc(Nc2cccc(-c3cccnc3)c2)n1	PAMPA	50 nM, 30 min	1720
O=C(O)c1ccc2c(c1)nc(NCc1ccccc1)c1ncccc12	PAMPA	5 h, pH 7.4	6.53
CN1CC(=O)O[C@H](Cc2ccccc2)C(=O)NCC(=O)N(C)CC(=O)O[C@H](Cc2ccccc2)C(=O)NCC1=O	PAMPA		15
Cc1sc2[nH]c(=O)n(O)c(=O)c2c1C	PAMPA	10 µM, 5 h	1
N=c1c2c(-c3ccccc3)cn(Cc3ccccc3)c2ncn1Cc1ccco1	PAMPA	50 µM, 30 min	1740
CC(C)Nc1ccnc(Nc2cccc(-n3ccnc3)c2)n1	PAMPA	50 nM, 30 min	2070
c1ccc(-c2nc(N3CCc4nc[nH]c4C3)c3ccccc3n2)nc1	PAMPA	10 µM, 3 h, pH 7.4	11.8
CONc1ccnc(Nc2cccc(-c3cccnc3)c2)n1	PAMPA	50 nM, 30 min	1300
c1ccc(C2CCN(c3nc(-c4ccn[nH]4)nc4ccccc34)C2)nc1 (stereo not drawn)	PAMPA	10 µM, 3 h, pH 7.4	41.5
O=C(CNc1cccc(OC(F)(F)F)c1)NC12CC3CC(CC(C3)C1)C2	PAMPA	16 h	3.5
O=C(CCCN1CCC(O)(c2ccc(Cl)cc2)CC1)c1ccc(F)cc1	PAMPA-BBB	50 µM, 16 h, pH 7.4	21.4
c1ccc(-c2nc(N3CCCC3c3ccccn3)c3ccccc3n2)nc1 (stereo not drawn)	PAMPA	10 µM, 3 h, pH 7.4	21.4
COc1cc(CN2CCc3c(cc(Cn4ccnc4C)cc3-c3cn(C)nc3C(F)(F)F)C2=O)cc(OC)c1	PAMPA	100 µM, 5 h, pH 7.4	5.3
CC(Nc1nc(-c2ccccn2)nc2ccccc12)c1ccccn1 (stereo not drawn)	PAMPA	10 µM, 3 h, pH 7.4	22.4
CC(C)Nc1ccnc(Nc2cccc(-c3nccs3)c2)n1	PAMPA	50 nM, 30 min	1960
NC(=O)c1cccc(-c2nc(N3CCC(c4ccccn4)C3)c3ccccc3n2)c1 (stereo not drawn)	PAMPA	10 µM, 3 h, pH 7.4	42
CO[C@H]1CNC[C@@H](OCC2CCC(F)(F)CC2)[C@@H]1Nc1ncc(-c2cncc(C)c2)c2cc(C)c(=O)[nH]c12	PAMPA	pH 7.4	19
COC(=O)[C@H](C)Nc1ccnc(Nc2cccc(-c3cccnc3)c2)n1	PAMPA	50 nM, 30 min	1910
c1ccc(-c2nc(N3CCC(c4ccccn4)C3)c3ccccc3n2)cc1 (stereo not drawn)	PAMPA	10 µM, 3 h, pH 7.4	42.4
O=c1[nH]c2sc3c(c2c(=O)n1O)CCNC3	PAMPA	10 µM, 5 h	0.07
